Assay outcomes from PubChem BioAssay.
A selection: hits, their analogues and other compounds. The true share with any hit is near 3.7%.
TAAR1 antag: human TAAR1 antagonism. inhibition, % at 3 µM. AID 624466. 360,000 compounds, 1.5% hits. Q96RJ0. CHO RD-HGA16 TAAR1, Fluo-8 calcium fluorescence, antagonist;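 active = inhibition above a per-plate cutoff, the mean inhibition of test compounds on that plate plus 3 SD, cut at about 49% in these data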;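 also: 0% = DMSO plus EC80 beta-PEA response and 100% = DMSO alone without agonist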
Target sequence (Q96RJ0 whole entry, looked up): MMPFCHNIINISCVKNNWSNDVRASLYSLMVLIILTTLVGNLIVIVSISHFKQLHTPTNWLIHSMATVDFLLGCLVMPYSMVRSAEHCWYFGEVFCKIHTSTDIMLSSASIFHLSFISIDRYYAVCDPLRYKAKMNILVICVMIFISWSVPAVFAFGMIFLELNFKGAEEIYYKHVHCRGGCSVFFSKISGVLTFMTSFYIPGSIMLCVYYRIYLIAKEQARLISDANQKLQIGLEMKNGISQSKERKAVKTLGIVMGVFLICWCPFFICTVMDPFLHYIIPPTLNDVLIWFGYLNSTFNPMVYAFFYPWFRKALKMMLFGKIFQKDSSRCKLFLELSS
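Material: RD-HGA16 CHO cells with stable hTAAR1 and Gα16; Dosing: single nominal final test compound concentration of 3 µM; Schedule: seeding 17-24 h prior, 75-min 37 °C, 30-min RT dye loading; Detection: kinetic Fluo-8 calcium fluorescence measurement; Measure: % inhibition from peak post-agonist over basal fluorescence ratio; Benchmarks: vehicle and agonist controls.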
HCV core dimer: HCV core protein dimerization inhibition; 300,000 compounds, 0.33% hits; AID 1899; TR-FRET GST/Flag-core106 dimerization, 1536-well; inhibition, % at 5 µM;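 active = inhibition above the mean of all tested compounds plus 3 SD, set per screening campaign, cut at about 45% in these data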
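System: GST/Flag-tagged HCV core106 proteins. Incubation: compound-protein-antibody incubation 4 h at 22.5 °C. Technique: HTRF with 340 nm excitation, 617/671 nm emission. Medium: KF-containing HEPES buffer, pH 7.45, DTT, CHAPS, BSA. Read-out: inhibition (%) from 671 over 617 nm ratio. Also added: Eu(K)-anti-GST 90 ng/mL plus XL665-anti-Flag 1 µg/mL.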
TAAR1 ag: agonists of human TAAR1; Q96RJ0; CHO RD-HGA16 TAAR1, Fluo-8 calcium fluorescence; vehicle wells 0%, saturating PEA agonist 100%; activation, % at 3 µM; 360,000 compounds, 0.99% hits; AID 624467;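 active = activation above the mean activation of all test compounds in the run plus 3 SD, cut at about 38% in these data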
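System: CHO RD-HGA16 cells carrying human TAAR1 plus Gα16; Incubation: 17-24 h seeding, 75 min 37 °C dye, 30 min RT; Measured by: Fluo-8 fluorescence, 5 s baseline then 140 s kinetic read; Control set: DMSO and PEA EC100; Replication: single well for each compound.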
rCAG binder: r(CAG) repeat RNA binding. inhibition, % at 3 µM. TO-PRO-1 dye displacement fluorescence. 370,000 compounds, 1.3% hits. AID 651821;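 active = inhibition above the plate cutoff, the mean of all test compounds on that plate plus 3 SD, cut at about 35% in these data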;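 also: 0% = DMSO alone and 100% = 100 µM mitoxantrone as full dye displacement; higher means more dye released from RNA so lower well fluorescence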
NS3 helicase inh: HCV NS3 helicase inhibition; NS3 helicase DNA unwinding, Cy5 molecular beacon fluorescence; inhibition, % at 10.9 µM; 290,000 compounds, 0.56% hits;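 active = inhibition above the mean of all tested compounds plus 3 SD, set per campaign, cut at about 35% in these data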;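 also: 0% = DMSO wells and 100% = thioflavine S control wells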
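Control set: DMSO versus 110 µM thioflavine S; Material: NS3 helicase fragment of HCV; Measured by: Cy5 fluorescence at 0 and 60 min, beacon hairpin quenching; Read-out basis: percent inhibition from t60/t0 fluorescence ratio; Times: reaction time 60 min, 25 °C; Repeats: single replicate; Compound dosing: single dose, 10.9 µM nominal final, DMSO 0.8% final.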
Numbers without * were called inactive; / = no result shown.

SMILES | TAAR1 antag | HCV core dimer | TAAR1 ag | rCAG binder | NS3 helicase inh
O=C(N/N=C/c1cccc(Oc2ccccc2)c1)c1cccc(O)c1 | 37 | / | 4 | 4 | -5
O=C1NN(c2ccc(F)c(Cl)c2)C(=O)/C1=C\c1cccc(OC(=O)c2cccs2)c1 | 12 | 18 | 1 | 90* | 5
CC(C)Oc1ccc(C(=O)NC2CCCCC2)cc1 | 0 | 0 | 10 | -1 | 8
CC(C)CNC(=O)OCc1cn(Cc2ccc(F)cc2F)nn1 | / | / | / | 0 | /
O=C1[C@H](Cc2ccccc2)NCCCC[C@@H](c2ccc(Cl)cc2)N1Cc1ccccc1 | 17 | / | 39* | 0 | /
O=C(N/N=C/C=C/c1ccc([N+](=O)[O-])cc1)c1cccs1 | -3 | 49* | 4 | 3 | -2
Cc1ccc(NC(=O)CN(C)CC(=O)Nc2cccc(F)c2)cc1S(=O)(=O)N1CCCCCC1 | 50* | 3 | 8 | 8 | -7
O=C(Cc1ccc(Cl)cc1)Nc1ccc(Br)cc1 | 32 | 5 | 40* | -1 | 5
COc1ccc(C(=O)c2sc(Nc3cccc(OC)c3)c(C(=O)Nc3cccc(C)c3C)c2N)cc1 | 32 | 22 | 38* | 17 | 10
Cc1[nH]cnc1/C=N\NC(=O)c1cccc(S(=O)(=O)N(C)C)c1 | / | / | / | 1 | /
S=C(Nc1ccc(Br)cc1)OC1CCC12CCC(c1ccccc1)CC2 (stereo not drawn) | / | / | / | 10 | /
CC(C)(C)c1ccc(C(=O)Nc2ccccc2NC(=O)c2ccco2)cc1 | 49* | 7 | 6 | -3 | 1
CC(=O)Nc1cccc(NC(=O)CCCC2CCCCC2)c1 | -14 | 1 | 4 | -6 | -3
O=C(NCCn1cc(SCc2ccccc2F)c2ccccc21)c1c(F)cccc1F | 83* | -3 | 2 | 10 | -15
CSC(=Nc1ccccc1)N=C(SCc1ccccc1)N(C)C | 77* | / | 10 | -1 | /
O=S(=O)(c1cccc(-c2csc(N/N=C/c3ccco3)n2)c1)N1CCOCC1 | 60* | 1 | 12 | 20 | -12
COc1c(C(=O)Nc2ccc(Cc3ccncc3)cc2)ccc2ccccc12 | 55* | 4 | 11 | -4 | -3
COc1cccc(CN(C)C(=O)c2cc(COc3c(F)cccc3F)on2)c1 | 0 | 1 | 3 | -5 | -11
Cc1cc(C(=O)COC(=O)c2ccc3c(c2)NC(=O)CS3)c(C)n1CCc1ccc(Cl)cc1 | 14 | 48* | 21 | 8 | -6
COc1ccc(NC(=O)c2cc(-c3cc(F)ccc3OC)n[nH]2)c(OC)c1 | 50* | / | 7 | 6 | /
CC(C)=CCc1c(O)ccc2c1OC(c1ccc(O)c(O)c1)CC2=O (stereo not drawn) | 57* | -1 | 14 | 11 | 12
CCn1c(O)c(N=Nc2ccc(Cl)c(C(=O)O)c2)c2ccccc21 | -2 | -11 | 3 | 32 | 3
COc1ccc(-c2nn(-c3ccccc3)cc2/C=N/NC(=O)c2ccc(Br)o2)cc1 | 61* | 35 | 18 | 1 | 0
COCc1cn(-c2cccc(-c3noc4c3C(=O)N(CC(=O)N3CCOCC3)CC4)c2)nn1 | / | / | / | 0 | /
Cc1ccc(C(Nc2ccccc2)c2ccc3ccc(C)nc3c2O)c(C)c1 (stereo not drawn) | -39 | / | 1 | 11 | /
SMILES | TAAR1 antag | HCV core dimer | TAAR1 ag | rCAG binder | NS3 helicase inh
O=[N+]([O-])c1ccc(/C([O-])=C(/C(=S)NCc2ccco2)[n+]2ccccc2)cc1 | 10 | 52* | 1 | 10 | 6
Cc1cccc(NC(=O)C2=C(O)c3ccccc3N(C)S2(=O)=O)c1 | -11 | 9 | 3 | 2 | 1
CCOC(=O)C1=C(O)/C(=C/c2ccc(OCC(=O)O)c(OCC)c2)SC1=Nc1ccccc1 | 12 | 3 | 3 | 15 | 2
COc1cccc(NC(=O)Cc2csc(NC(=O)Nc3ccccc3OC)n2)c1 | 56* | 3 | 12 | 16 | /
N#Cc1ccc(NCC(=O)Nc2ccc(S(=O)(=O)N3CCCCC3)cc2)cc1 | 21 | / | 39* | 7 | /
COc1cccc(N(C)C(=O)[C@@H](C2CC2)[C@@H](O)c2ccc(C(C)=O)cc2)c1 | / | / | / | 7 | /
O=C(Nc1ccccc1)C1=C(O)CC(c2ccco2)CC1=Nc1ccccc1 (stereo not drawn) | -10 | 16 | 7 | 7 | 13
O=C(CNC(=O)c1ccco1)N/N=C/c1ccc(O)c([N+](=O)[O-])c1 | -8 | -8 | 2 | 5 | 10
O=c1[nH]c2ccc(NC(=S)Nc3ccccc3)cc2[nH]1 | -8 | -7 | 7 | 1 | -3
COC(=O)c1sc2ccccc2c1NC(=O)c1ccc(S(=O)(=O)N2CC(C)CC(C)C2)cc1 (stereo not drawn) | -13 | 8 | 0 | 2 | 10
CC(=O)N1[C@H](CO)[C@@H](c2ccccc2)[C@@H]1CN(C(=O)c1ccc(F)cc1)C(C)C | / | / | / | 3 | /
CC(=O)Nc1c(-c2ccc(C(F)(F)F)cc2)nc2ncccn12 | / | / | / | 1 | /
COc1ccc(NC(=O)CN(C)C(=O)c2ccc(NS(=O)(=O)c3ccc(C)c([N+](=O)[O-])c3)cc2)cc1 | -29 | 5 | 3 | 28 | /
COc1ccc(CNC(=O)C2CCN(S(=O)(=O)c3ccc4nc5c(c(C(=O)O)c4c3)CC(C)CC5)CC2)cc1 (stereo not drawn) | -14 | 7 | 2 | 33 | 17
C=CCn1c(SCC(=O)NC23CC4CC(CC(C4)C2)C3)nc2cc(C(=O)O)ccc2c1=O | -14 | 9 | 5 | 35* | 13
COC(=O)c1cc(NS(=O)(=O)c2ccc(N3CCCCC3)c([N+](=O)[O-])c2)cc(C(=O)OC)c1 | 5 | 21 | 0 | 69* | -6
CCOc1ccc(-c2c(C(=O)N/N=C/c3ccc(C)s3)nnn2-c2nonc2N)cc1 | / | 17 | / | / | 34
Cc1cc(C(=O)OCC(=O)c2cccc([N+](=O)[O-])c2)c2cccc(C)c2n1 | 3 | 88* | 1 | 11 | 2
O=C(O)CCC(=O)Nc1ccccc1C(=O)NCCc1ccccc1 | 2 | -2 | 6 | 1 | -4
CCCN(CC(=O)Nc1ccccc1OC)C(=O)c1ccc2[nH]c3c(c2c1)CC(C)CC3 (stereo not drawn) | 51* | / | 15 | 2 | /
Cn1c(=O)c2c(ncn2Cc2ccc(O)c([N+](=O)[O-])c2)n(C)c1=O | 1 | / | 1 | 1 | /
COc1cc(OC)nc(Nc2nc(C(N)Cc3ccc(C(F)(F)F)cc3)cs2)n1 (stereo not drawn) | 34 | / | 53* | 14 | /
O=C1c2ccccc2NC2(CCCC2)N1O | 6 | 3 | 2 | 1 | 3
Cc1ccc(C(OCC(O)CNCc2ccc(F)cc2)c2ccccc2)cc1 (stereo not drawn) | 32 | -4 | 40* | -3 | -51
COC(=O)[C@]12C[C@H](CC(=O)NCC3CCCCC3)C(=O)N(CCC3=CCCCC3)C1=C[C@H](C(C)C)O[C@@H]2C1CC1 | / | / | / | 3 | /
COC(=O)[C@]12C[C@H](CC(=O)NCC34CC5CC(CC(C5)C3)C4)C(=O)N(Cc3cccc4ccccc34)C1=C[C@H](C1CCCC1)O[C@@H]2C | / | / | / | 7 | /
